Assay results published in ChEMBL document CHEMBL4043227, “Novel xanthone-polyamine conjugates as catalytic inhibitors of human topoisomerase IIα” (Bioorg Med Chem Lett, 2017).
pIC50: −log10 of the molar value. Calls of active or inactive are those of the source. The calls are words filed in the database; no cut-off is given here.

Experiments:
[1] = target: T1, DNA topoisomerase 2-alpha (Homo sapiens, UniProt P11388); test: Ratio of IC50 for recombinant human topoisomerase-2alpha expressed in Saccharomyces cerevisiae JEL1 harboring topoisomerase1 deletion mutant assessed as enzyme-mediated decatenation of kinetoplast DNA to IC50 for recombinant human topoisomerase-2alpha catalytic activity expressed in Saccharomyces cerevisiae JEL1 harboring topoisomerase1 deletion mutant assessed as reduction in supercoiled pBR322 DNA relaxation
Target sequence in this assay (P11388 whole entry): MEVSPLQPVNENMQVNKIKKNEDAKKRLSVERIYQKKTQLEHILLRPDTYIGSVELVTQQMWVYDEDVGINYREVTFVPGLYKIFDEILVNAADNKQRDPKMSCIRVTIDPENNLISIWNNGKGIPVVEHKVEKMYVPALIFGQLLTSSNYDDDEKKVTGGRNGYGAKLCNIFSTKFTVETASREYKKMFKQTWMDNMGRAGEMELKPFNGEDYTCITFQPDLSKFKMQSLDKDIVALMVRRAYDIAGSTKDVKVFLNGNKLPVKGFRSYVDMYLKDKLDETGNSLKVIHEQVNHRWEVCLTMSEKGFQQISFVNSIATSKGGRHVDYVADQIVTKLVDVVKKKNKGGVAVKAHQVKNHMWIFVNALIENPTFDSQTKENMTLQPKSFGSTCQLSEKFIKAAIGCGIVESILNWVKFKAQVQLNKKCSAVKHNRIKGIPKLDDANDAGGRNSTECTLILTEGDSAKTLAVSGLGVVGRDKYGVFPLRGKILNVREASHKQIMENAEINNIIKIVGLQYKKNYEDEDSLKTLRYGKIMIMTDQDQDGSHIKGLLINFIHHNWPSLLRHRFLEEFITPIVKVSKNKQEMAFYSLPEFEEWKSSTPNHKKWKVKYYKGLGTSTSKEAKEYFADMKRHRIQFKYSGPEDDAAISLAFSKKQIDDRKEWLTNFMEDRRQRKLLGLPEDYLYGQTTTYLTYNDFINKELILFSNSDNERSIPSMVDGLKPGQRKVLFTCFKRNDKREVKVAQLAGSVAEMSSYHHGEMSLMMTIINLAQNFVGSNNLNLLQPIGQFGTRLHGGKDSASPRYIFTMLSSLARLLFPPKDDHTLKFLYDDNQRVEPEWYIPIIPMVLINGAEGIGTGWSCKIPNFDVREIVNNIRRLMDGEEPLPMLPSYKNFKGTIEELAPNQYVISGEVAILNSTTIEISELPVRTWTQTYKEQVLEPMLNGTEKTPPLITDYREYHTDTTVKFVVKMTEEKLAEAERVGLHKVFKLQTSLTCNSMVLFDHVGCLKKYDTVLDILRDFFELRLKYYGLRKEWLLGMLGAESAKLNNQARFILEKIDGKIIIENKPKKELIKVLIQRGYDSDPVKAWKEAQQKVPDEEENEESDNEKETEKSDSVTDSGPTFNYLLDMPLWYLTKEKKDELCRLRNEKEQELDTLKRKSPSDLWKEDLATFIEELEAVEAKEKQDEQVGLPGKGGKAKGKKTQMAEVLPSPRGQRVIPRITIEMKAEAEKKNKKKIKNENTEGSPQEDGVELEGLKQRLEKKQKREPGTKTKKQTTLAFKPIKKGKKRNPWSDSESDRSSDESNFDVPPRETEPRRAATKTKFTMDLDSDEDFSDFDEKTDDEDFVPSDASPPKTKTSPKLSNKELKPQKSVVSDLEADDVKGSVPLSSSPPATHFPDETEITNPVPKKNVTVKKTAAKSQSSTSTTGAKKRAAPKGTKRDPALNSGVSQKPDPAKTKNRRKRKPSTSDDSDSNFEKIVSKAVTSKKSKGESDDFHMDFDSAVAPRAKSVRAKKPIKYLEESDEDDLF

[2] = Solubility of the compound in Tris-HCl at pH 7.9 at 50 to 100 uM; format: physicochemical; details: buffer, pH 7.9, 100 µM
[3] = target: T1, DNA topoisomerase 2-alpha; test: (§1) Poison activity at recombinant human topoisomerase-2alpha expressed in Saccharomyces cerevisiae JEL1 harboring topoisomerase1 deletion mutant assessed as enzyme-mediated supercoiled pBR322 cleavable complex formation up to 10 uM after 6 mins by ethidium bromide staining based agarose gel electrophoresis
In short: (§2)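 Double-strand DNA cleavage by topo IIα (150 nM) on negatively supercoiled DNA, tested at 2.5, 10, 50 and 100 µM (one compound only up to 10 µM). Linear form III is resolved from forms I and II on ethidium-stained gels. Cleavage is normalised to the no-drug control set to 1, with 100 µM etoposide as reference. SD of 2-3 independent experiments.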
Target sequence in this assay (P11388 whole entry): as above

[4] = target: T1, DNA topoisomerase 2-alpha; test: as §1, with “Inhibition of” for “Poison activity at”, “in presence of CaCl2” for “after 6 mins”
In short: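 Cleavage reactions contain CaCl2, which raises baseline topo IIα DNA cleavage about 10- to 15-fold. Enzyme at 150 nM with negatively supercoiled DNA. Xanthones are tested up to 10 µM, with no-enzyme and enzyme-only controls.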
Target sequence in this assay (P11388 whole entry): as above

[5] = target: T1, DNA topoisomerase 2-alpha; test: (§3) Inhibition of 150 nM recombinant human topoisomerase-2alpha catalytic activity expressed in Saccharomyces cerevisiae JEL1 harboring topoisomerase1 deletion mutant assessed as reduction in supercoiled pBR322 DNA relaxation at 10 uM after 4 mins by ethidium bromide staining based agarose gel electrophoresis
In short: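 Control relaxation run at high enzyme (150 nM topo IIα) to match the cleavage assay. Negatively supercoiled DNA substrate, with no-enzyme and enzyme-only controls, read on gel.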
Target sequence in this assay (P11388 whole entry): as above

[6] = target: T1, DNA topoisomerase 2-alpha; test: as §3, with “enzyme-mediated relaxed” for “supercoiled”, “strand passage” for “relaxation at 10 uM”, “2” for “4”, “mins in presence of APP(NH)P” for “mins”
In short: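 Topo IIα at 150 nM with relaxed DNA as substrate, ATP replaced by the non-hydrolysable analogue APP(NH)P, so only events up to strand passage are scored. Catenated DNA is read at the gel origin against relaxed DNA bands, with no-enzyme and enzyme-only controls. Gels represent at least 3 independent experiments.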
Target sequence in this assay (P11388 whole entry, looked up, stated change not applied): as the sequence (P11388 whole entry) above

[7] = target: T1, DNA topoisomerase 2-alpha; test: Inhibition of recombinant human topoisomerase-2alpha expressed in Saccharomyces cerevisiae JEL1 harboring topoisomerase1 deletion mutant assessed as reduction in etoposide induced enzyme-mediated DNA cleavage up to 10 uM by ethidium bromide staining based agarose gel electrophoresis
In short: (§4)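 Competition assay: 5-100 µM xanthone (one compound only up to 10 µM, for solubility) is added with 100 µM etoposide. Enzyme double-strand break levels are expressed relative to etoposide alone, set to 100%. Mean ± SD of 2-3 independent experiments.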
Target sequence in this assay (P11388 whole entry): as above

[8] = target: T1, DNA topoisomerase 2-alpha; test: as §3, with “of” for “of 150 nM”, “in presence of spermine” for “after 4 mins”
In short: (§5)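 Negatively supercoiled plasmid relaxed by 3 nM topoisomerase IIα with polyamine (spermidine or spermine) added. Controls were DNA without enzyme and enzyme without inhibitor. Products resolved on gels with supercoiled (form I) and nicked (form II) markers, then quantified. Error bars are standard error of the mean for 2 independent experiments.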
Target sequence in this assay (P11388 whole entry): as above

[9] = target: T1, DNA topoisomerase 2-alpha; test: as §3, with “of” for “of 150 nM”, “in presence of spermidine” for “after 4 mins”; in short: as §5
[10] = target: T1, DNA topoisomerase 2-alpha; test: as §3, with “3” for “150”
In short: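 Relaxation of negatively supercoiled plasmid by 3 nM topoisomerase IIα was read from gel mobility (supercoiled form I vs nicked form II). Controls were DNA without enzyme and enzyme-treated DNA without compound. Gels are representative of 2-4 independent experiments.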

[11] = target: T1, DNA topoisomerase 2-alpha; test: as §1, with “formation at 2.5” for “formation up”, “to 100” for “to 10”; in short: as §2
[12] = target: T1, DNA topoisomerase 2-alpha; test: Inhibition of 3 nM recombinant human topoisomerase-2alpha catalytic activity expressed in Saccharomyces cerevisiae JEL1 harboring topoisomerase1 deletion mutant assessed as reduction in supercoiled pBR322 DNA relaxation after 4 mins by ethidium bromide staining based agarose gel electrophoresis
In short: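 Topo IIα at 3 nM relaxes negatively supercoiled DNA, with no-enzyme and enzyme-only controls. Supercoiled (form I) and nicked (form II) bands are resolved on gel, and IC50 is estimated from the gels. Gels represent 2-4 independent experiments.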
Target sequence in this assay (P11388 whole entry, looked up, stated change not applied): as the sequence (P11388 whole entry) above

[13] = target: T1, DNA topoisomerase 2-alpha; test: Inhibition of recombinant human topoisomerase-2alpha expressed in Saccharomyces cerevisiae JEL1 harboring topoisomerase1 deletion mutant assessed as reduction in etoposide induced enzyme-mediated DNA cleavage up to 100 uM by ethidium bromide staining based agarose gel electrophoresis; in short: as §4
[14] = target: T1, DNA topoisomerase 2-alpha; test: Inhibition of recombinant human topoisomerase-2alpha expressed in Saccharomyces cerevisiae JEL1 harboring topoisomerase1 deletion mutant assessed as reduction in enzyme-mediated [gamma32P]ATP hydrolysis up to 50 uM after 8 mins
[15] = target: T1, DNA topoisomerase 2-alpha; test: Inhibition of recombinant human topoisomerase-2alpha expressed in Saccharomyces cerevisiae JEL1 harboring topoisomerase1 deletion mutant assessed as reduction in enzyme-mediated [gamma32P]ATP hydrolysis using relaxed pBR322 DNA as substrate after 8 mins
Target sequence in this assay (P11388 whole entry, looked up, stated change not applied): as the sequence (P11388 whole entry) above

Structure (SMILES)	Ratio IC50 [1]	inhibition [4]	inhibition [5]	Activity [11]	pIC50 [12]	further results
Cl.Cl.Cl.Cl.NCCCNCCCCNCCCNCC(O)COc1cc(O)c2c(=O)c3ccccc3oc2c1 (stereo not given)	2 to 3	inactive	Active			solubility [2]: Insoluble; Activity [3]: inactive; pIC50 [6]: > 5.00; inhibition [7]: Active
O=c1c2ccccc2oc2cc(O)cc(O)c12	2 to 3	inactive	inactive	inactive	≤ 4.00	inhibition [8]: inactive; inhibition [9]: inactive; inhibition [10]: inactive
NCCCCNCCCN [SPERMIDINE]					< 3.00	
NCCCNCCCCNCCCN [SPERMINE]					< 3.00	
NCCCNCC(O)COc1cc(O)c2c(=O)c3ccccc3oc2c1 (stereo not given)	2 to 3	inactive	Active	inactive	6.00	inhibition [13]: Active
NCCCCNCCCNCC(O)COc1cc(O)c2c(=O)c3ccccc3oc2c1 (stereo not given)	2 to 3	inactive	Active	inactive		inhibition [13]: Active; inhibition [14]: inactive; pIC50 [6]: > 5.00; pIC50 [15]: 5.00
CCCCNCC(O)COc1cc(O)c2c(=O)c3ccccc3oc2c1 (stereo not given)				inactive	4.00	
NCCCCNCC(O)COc1cc(O)c2c(=O)c3ccccc3oc2c1 (stereo not given)				inactive	5.30 to 5.60	
